Consider six compounds from ChEMBL document CHEMBL1649351, “Synthesis, in vitro antimicrobial and in vivo antitumor evaluation of novel pyrimidoquinolines and its nucleoside derivatives” (Eur J Med Chem, 2011).

Data set [1] has as its system Bacillus subtilis. The data set is described as follows: Antibacterial activity against Bacillus subtilis at 50 mg/disk after 24 to 28 hrs by agar disk diffusion method. Format: functional. A general note: In agar diffusion tests the substance spreads into inoculated agar from a disc or well.
The test system of data set [2] is Lactococcus lactis. The data set is described as follows: Antibacterial activity against Streptococcus lactis at 50 mg/disk after 24 to 28 hrs by agar disk diffusion method. Format: functional.
The test system of data set [3] is Escherichia coli. The experiment in a line: Antibacterial activity against Escherichia coli at 50 mg/disk after 24 to 28 hrs by agar disk diffusion method. Format: functional.
Data set [4] concerns Pseudomonas aeruginosa. The data set is described as follows: Antibacterial activity against Pseudomonas aeruginosa at 50 mg/disk after 24 to 28 hrs by agar disk diffusion method. It counts as functional.
Data set [5] concerns Candida albicans. The data set is described as follows: Antifungal activity against Candida albicans at 50 mg/disk after 5 days by agar disk diffusion method. Format: functional.
For data set [6], the system named is Nakaseomyces glabratus. The experiment in a line: Antifungal activity against Candida glabrata at 50 mg/disk after 5 days by agar disk diffusion method. Format: functional.
Data set [7] concerns HepG2. The experiment in a line: Antitumor activity against human HepG2 cells xenografted in Swiss albino mouse assessed as increase of mouse survival at 10 ug/kg, ip for 10 days (reference value: 22 +/- 1.90 day). It counts as functional. On the technique in general: In xenograft studies the graft and the host belong to different species.
Data set [8] concerns HepG2. The data set is described as follows: Antitumor activity against human HepG2 cells xenografted in Swiss albino mouse assessed as increase mouse life span at 10 ug/kg, ip for 10 days relative to control. Format: functional.
Data set [9] has as its system HeLa. The experiment in a line: Antitumor activity against human HeLa cells xenografted in Swiss albino mouse assessed as increase of mouse survival at 10 ug/kg, ip for 10 days (reference value: 22 +/- 1.90 day). It counts as functional.
For data set [10], the system named is HeLa. The experiment in a line: Antitumor activity against human HeLa cells xenografted in Swiss albino mouse assessed as increase mouse life span at 10 ug/kg, ip for 10 days relative to control. Format: functional.
Data set [11] concerns Mus musculus. The experiment in a line: Acute toxicity in human HepG2 cells xenografted ip dosed Swiss albino mouse assessed as mortality measured up to 2 weeks. The following applies: in vivo, 336 h. Format: organism-based. The procedure, abridged:
(§1)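 Adult Swiss albino mice were fasted 12 h and randomised into groups of 10. Each group got one i.p. dose from a graded series, given at 1 ml/kg body weight; controls got vehicle alone. Food and water were returned right after dosing. Mortality was followed for up to two weeks, and LD50 was taken as the dose giving 50% mortality.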

The test system of data set [12] is Mus musculus. The experiment in a line: Acute toxicity in human HeLa cells xenografted ip dosed Swiss albino mouse assessed as mortality measured up to 2 weeks. The following applies: in vivo, 336 h. Format: organism-based. In a few lines: as §1

In the case of `Cc1cn2c(=O)c3c(nc2n1N)NC1=C(C(=O)CC(C)(C)C1)C3c1ccc([N+](=O)[O-])cc1` (configuration not stated), the “diameter of the inhibition zone (DIZ)” value is recorded as 19 mm in data set [1]; 22 mm in data set [2]; 24 mm in data set [3]; 23 mm in data set [4]; 9 mm in [5]; 10 mm in [6]. The Survival in [7] is 37 days; in [9], 34 days. In addition, the results for the Activity in data set [8] and in data set [10] were 56% and 51%, respectively. The LD50 turned out to be 0.093 mg/kg in [11] and 0.09 mg/kg in data set [12].

In the case of `CSc1nc2c(c(=O)n1C)C(c1ccc([N+](=O)[O-])cc1)C1=C(CC(C)(C)CC1=O)N2` (configuration not stated), the “diameter of the inhibition zone (DIZ)” value in [1] was 15 mm; in [2], 13 mm; in [3], 15 mm; in data set [4], 14 mm; in [5], 8 mm; in data set [6] it was 6 mm. Also, the Survival in [7] was determined as 34 days; in [9], 28 days. For the same compound, the Activity in data set [8] was 50%; in [10], 48%. Further, the LD50 is 0.098 mg/kg in data set [11] and 0.111 mg/kg in data set [12].

For the compound `CC1(C)CC(=O)C2=C(C1)Nc1nc(NN)[nH]c(=O)c1C2c1ccc([N+](=O)[O-])cc1` (configuration not stated), the “diameter of the inhibition zone (DIZ)” value was found to be 15 mm in data set [1]; 15 mm in data set [2]; 15 mm in data set [3]; 15 mm in data set [4]; 9 mm in [5]; 8 mm in data set [6]. Moreover, the Survival in [7] was determined as 28 days; in data set [9], 29 days. Also, the figures for the Activity in data set [8] and in data set [10] were 31% and 38%, respectively. Besides, the LD50 came to 0.089 mg/kg in data set [11] and 0.1 mg/kg in data set [12].

Consider `CC1(C)CC(=O)C2=C(C1)Nc1nc(N)[nH]c(=O)c1C2c1ccc([N+](=O)[O-])cc1` (configuration not stated), for which the “diameter of the inhibition zone (DIZ)” value in data set [1] was 25 mm; in data set [2], 20 mm; in data set [3], 27 mm; in [4], 23 mm; in data set [5] it was 9 mm; in [6], 9 mm. In addition, the Survival in data set [7] came to 35 days; in data set [9], 31 days. Also, the Activity in [8] is 49%; in data set [10] it was 50%. Also, the values for the LD50 in data set [11] and in [12] were 0.095 mg/kg and 0.09 mg/kg, respectively.

As for `CC1(C)CC(=O)C2=C(C1)Nc1nc3[nH]nc(-c4ccc(Cl)cc4)n3c(=O)c1C2c1ccc([N+](=O)[O-])cc1` (configuration not stated), the “diameter of the inhibition zone (DIZ)” value in [1] came out at 18 mm; in [2], 15 mm; in data set [3], 18 mm; in [4] it was 17 mm; in [5], 9 mm; in [6] it was 7 mm. In addition, the Survival was 36 days in data set [7] and 34 days in data set [9]. Moreover, the Activity in [8] is 51%; in [10], 57%. Also, the values for the LD50 in data set [11] and in data set [12] were 0.095 mg/kg and 0.089 mg/kg, respectively.

In the case of `CSc1nc2c(c(=O)[nH]1)C(c1ccc([N+](=O)[O-])cc1)C1=C(CC(C)(C)CC1=O)N2[C@@H]1O[C@H](CO)[C@@H](O)[C@H](O)[C@H]1O` (some centres not stated), the “diameter of the inhibition zone (DIZ)” value was determined as 21 mm in data set [1]; 19 mm in data set [2]; 23 mm in data set [3]; 23 mm in data set [4]; 8 mm in data set [5]; 9 mm in data set [6]. For the same compound, the Survival in data set [7] was 38 days; in data set [9] it was 36 days. Moreover, the Activity is 60% in data set [8] and 61% in data set [10]. For the same compound, the LD50 was found to be 0.115 mg/kg in data set [11] and 0.119 mg/kg in [12].

The term LD50 denotes the dose at which mortality reaches 50%.
